Test [1] concerns the target T1, CDC7/DBF4 (Cell division cycle 7-related protein kinase/Activator of S phase kinase) (Homo sapiens, UniProt O00311). As to the kind of experiment: Inhibition of human CDC7/DBF4 expressed using baculovirus expression system assessed as [33P]gamma-ATP incorporation into substrate after 60 mins by gamma counting.
In test [2] the target is T1, CDC7/DBF4 (Cell division cycle 7-related protein kinase/Activator of S phase kinase). Put plainly: Inhibition of CDC7/DBF4-mediated MCM2 phosphorylation in human HCT116 cells after 6 hrs by spectrophotometric analysis. Format: cell-based, HCT-116.
For a further test, the system named is HCT-116. Put plainly: Cytotoxicity against human HCT116 cells after 3 days by CellTitre Glo assay. It counts as functional, cell-based. The following applies: HCT-116, 72 h. A digest of the protocol:
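HCT-116 cells seeded at 3000 cells per well and held 24 h at 37 °C. Next day, treated with serial dilutions of inhibitor. After 3 days, an equal volume of Cell Titer GLO was added and luminescence read. EC50 derived from the viability readout.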

Drawing on ChEMBL document CHEMBL1955846, “Aminopyrimidinone cdc7 kinase inhibitors” (Bioorg Med Chem Lett, 2012), this text covers Ki and EC50 for 22 compounds.

T1 sequence (Q9UBU7 whole entry): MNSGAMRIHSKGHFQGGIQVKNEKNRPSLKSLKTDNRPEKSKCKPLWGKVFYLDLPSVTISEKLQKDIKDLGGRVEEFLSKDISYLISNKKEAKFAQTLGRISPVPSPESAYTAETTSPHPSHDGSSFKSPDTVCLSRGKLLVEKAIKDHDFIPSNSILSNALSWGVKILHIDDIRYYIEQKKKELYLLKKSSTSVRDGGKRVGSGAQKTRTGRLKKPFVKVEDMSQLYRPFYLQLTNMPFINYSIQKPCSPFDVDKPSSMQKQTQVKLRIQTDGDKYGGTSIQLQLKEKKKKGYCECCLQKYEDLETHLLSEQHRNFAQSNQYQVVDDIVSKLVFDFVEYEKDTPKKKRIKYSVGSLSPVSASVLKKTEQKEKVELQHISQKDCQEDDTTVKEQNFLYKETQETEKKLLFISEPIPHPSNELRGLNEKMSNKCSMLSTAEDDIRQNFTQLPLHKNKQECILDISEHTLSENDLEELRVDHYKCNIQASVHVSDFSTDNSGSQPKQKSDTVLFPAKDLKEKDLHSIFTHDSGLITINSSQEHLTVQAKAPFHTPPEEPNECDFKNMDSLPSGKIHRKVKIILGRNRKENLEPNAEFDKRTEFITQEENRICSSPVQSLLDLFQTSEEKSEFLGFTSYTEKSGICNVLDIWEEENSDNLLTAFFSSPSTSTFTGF
T1 sequence (O00311 whole entry): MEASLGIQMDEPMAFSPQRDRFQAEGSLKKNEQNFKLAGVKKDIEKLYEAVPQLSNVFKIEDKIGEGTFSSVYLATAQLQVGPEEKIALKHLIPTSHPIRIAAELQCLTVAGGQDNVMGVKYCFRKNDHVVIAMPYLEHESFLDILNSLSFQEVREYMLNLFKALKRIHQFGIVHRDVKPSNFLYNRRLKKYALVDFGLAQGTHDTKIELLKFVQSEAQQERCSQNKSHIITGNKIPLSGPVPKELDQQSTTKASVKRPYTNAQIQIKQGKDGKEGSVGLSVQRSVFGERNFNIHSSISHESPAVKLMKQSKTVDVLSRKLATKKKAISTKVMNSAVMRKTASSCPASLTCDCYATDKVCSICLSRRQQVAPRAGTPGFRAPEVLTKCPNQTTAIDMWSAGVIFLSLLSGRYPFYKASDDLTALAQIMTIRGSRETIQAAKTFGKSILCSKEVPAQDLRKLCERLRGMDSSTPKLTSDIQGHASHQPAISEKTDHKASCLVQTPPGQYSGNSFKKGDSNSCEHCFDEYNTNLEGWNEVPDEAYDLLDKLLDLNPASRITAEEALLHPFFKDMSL

For orientation: Ki means a dissociation constant, usually derived from enzyme kinetics or from competition with a known ligand. In the case of `O=c1cc(-c2ccccc2)nc(NC2CCCCC2)[nH]1`, the Ki in test [1] was 230 nM.
The same measure, in the same setting: the figure for `O=c1cc(-c2cccnc2)nc(NC2CCCCC2)[nH]1` is above 1200 nM; for `Nc1nccc(-c2cc(=O)[nH]c(NC3CCCCC3)n2)n1` it is 5 nM.
Consider `O=c1cc(-c2cn[nH]c2)nc(NC2CCCCC2)[nH]1`, for which the Ki in test [1] was 15 nM.
Same read-out and setting: the figure for `O=c1cc(-c2ccc3[nH]ncc3c2)nc(NC2CCCCC2)[nH]1` is 0.5 nM.
The term EC50 denotes the concentration that produces a half-maximal response. A lower EC50 goes with greater potency. Turning to `O=c1cc(-c2c[nH]c3ncccc23)nc(NC2CCCCC2)[nH]1`, the EC50 in test [2] was determined as 60 nM; in the test on HCT-116 it was 103 nM. The Ki in test [1] is below 0.07 nM.
In the case of `O=c1nc(-c2c[nH]c3ncccc23)nc(NC2CCCCC2)[nH]1`, in test [1], the Ki is 0.3 nM.
Turning to `O=c1nc(-c2c[nH]c3ncccc23)cc(NC2CCCCC2)[nH]1`, in test [1], the Ki came out at 1.4 nM.
Same read-out and setting: the figure for `O=c1cc(-c2c[nH]c3ncccc23)cc(NC2CCCCC2)[nH]1` is 0.5 nM; for `O=c1cc(NC2CCCCC2)cc(-c2c[nH]c3ncccc23)[nH]1` it is 1.1 nM; for `Oc1cc(NC2CCCCC2)nc(-c2c[nH]c3ncccc23)c1` it is 5.4 nM.
Consider `CN(c1nc(-c2c[nH]c3ncccc23)cc(=O)[nH]1)C1CCCCC1`, for which the EC50 in test [2] came to 15 nM; with HCT-116 it was 106 nM. Further, the Ki in test [1] amounted to 0.09 nM.
Taken in the same sequence, the figures for `O=c1cc(-c2c[nH]c3ncccc23)nc(Nc2ccccc2)[nH]1` were 143 nM, 443 nM and 0.12 nM.
Taken in the same sequence, the figures for `O=c1cc(-c2c[nH]c3ncccc23)nc(NCc2ccccc2)[nH]1` were 180 nM, 122 nM and below 0.07 nM.
In the same order, the values of `COCCN(CCOC)c1nc(-c2c[nH]c3ncccc23)cc(=O)[nH]1` are 60 nM, 2210 nM and 0.18 nM.
In the case of `O=c1cc(-c2c[nH]c3ncccc23)nc(N2CCOCC2)[nH]1`, the 50% effective concentration (EC50) is 300 nM in test [2] and 450 nM in the test with HCT-116. In addition, the Ki in test [1] was found to be 0.18 nM.
In the same order, the values of `O=c1cc(-c2c[nH]c3ncccc23)nc(NC2CCOCC2)[nH]1` are 300 nM, 2460 nM and 0.14 nM.
In the same order, the values of `CN1CCC(Nc2nc(-c3c[nH]c4ncccc34)cc(=O)[nH]2)CC1` are 2610 nM, 7370 nM and 0.11 nM.
Taken in the same sequence, the figures for `O=c1cc(-c2c[nH]c3ncccc23)nc(-c2ccccc2)[nH]1` were 410 nM, 830 nM and 0.25 nM.
With `O=c1cc(-c2c[nH]c3ncccc23)nc(N2CCC(O)CC2)[nH]1`, the EC50 in test [2] is 1780 nM; in the test on HCT-116 it was 6190 nM. Also, the Ki in test [1] was determined as 0.2 nM.
For `COC1CCN(c2nc(-c3c[nH]c4ncccc34)cc(=O)[nH]2)CC1`, the EC50 stood at 300 nM in test [2] and 520 nM in the test with HCT-116. Also, the Ki in test [1] stood at 0.2 nM.
Regarding `O=c1cc(-c2c[nH]c3ncccc23)nc(NC(c2ccccc2)c2ccccc2)[nH]1`, the Ki in test [1] came out at 328 nM.
